ChEMBL document CHEMBL3414429, “3,4-diaminobenzoic acid derivatives as inhibitors of the oxytocinase subfamily of M1 aminopeptidases with immune-regulating properties” (J Med Chem, 2015)
The source made the active and inactive calls. No cut-off for these calls is given here.

Assays:
[1] = target: T1, Endoplasmic reticulum aminopeptidase 1 (Homo sapiens, UniProt Q9NZ08); assay: Inhibition of human recombinant ERAP1 expressed in baculovirus infected […] using L-leucine-7-amido-4-methyl coumarin as substrate up to 100 uM after 5 to 10 mins by fluorescence assay
T1 sequence (Q9NZ08 whole entry): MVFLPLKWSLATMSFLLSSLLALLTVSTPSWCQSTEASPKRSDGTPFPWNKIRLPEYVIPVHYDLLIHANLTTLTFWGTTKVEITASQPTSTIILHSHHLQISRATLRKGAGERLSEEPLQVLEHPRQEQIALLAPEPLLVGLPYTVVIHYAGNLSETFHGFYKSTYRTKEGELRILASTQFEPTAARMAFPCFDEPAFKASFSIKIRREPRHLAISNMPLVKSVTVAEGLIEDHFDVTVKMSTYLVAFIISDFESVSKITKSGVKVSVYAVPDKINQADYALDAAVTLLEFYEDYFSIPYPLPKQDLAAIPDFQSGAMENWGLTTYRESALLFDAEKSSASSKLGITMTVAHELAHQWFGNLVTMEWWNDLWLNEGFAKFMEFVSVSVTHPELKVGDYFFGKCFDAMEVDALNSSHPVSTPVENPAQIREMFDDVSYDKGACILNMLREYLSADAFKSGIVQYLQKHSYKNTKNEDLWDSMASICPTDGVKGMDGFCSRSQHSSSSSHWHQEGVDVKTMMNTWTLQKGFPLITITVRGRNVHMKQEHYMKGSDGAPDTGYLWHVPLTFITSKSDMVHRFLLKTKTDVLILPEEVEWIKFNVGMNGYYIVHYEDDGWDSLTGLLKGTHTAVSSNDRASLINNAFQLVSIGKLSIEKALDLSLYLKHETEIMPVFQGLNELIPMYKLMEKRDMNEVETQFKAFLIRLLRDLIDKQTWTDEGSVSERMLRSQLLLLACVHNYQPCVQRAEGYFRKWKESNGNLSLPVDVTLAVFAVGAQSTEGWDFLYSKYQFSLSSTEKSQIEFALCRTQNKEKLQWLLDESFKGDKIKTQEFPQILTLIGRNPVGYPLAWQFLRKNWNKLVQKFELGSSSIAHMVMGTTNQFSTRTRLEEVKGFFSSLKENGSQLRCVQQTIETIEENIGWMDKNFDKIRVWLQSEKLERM
Outline: (§1)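 Recombinant human enzymes made in baculovirus-infected Hi5 cells, kept in 10 mM HEPES pH 7, 100 mM NaCl, 10% glycerol. ERAP1 30 nM, ERAP2 6 nM or IRAP 6 nM with 50 μM substrate (L-AMC for ERAP1 and IRAP, R-AMC for ERAP2) and varied inhibitor. Fluorescence rise followed at ex 380/em 460; IC50 from fit of activity against inhibitor concentration.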

[2] = target: T2, Endoplasmic reticulum aminopeptidase 2 (Homo sapiens, UniProt Q6P179); assay: Inhibition of human recombinant ERAP2 expressed in baculovirus infected cabbage looper ovary Hi5 cells using L-arginyl-7-amido-4-methyl coumarin as substrate after 5 to 10 mins by fluorescence assay; design: species or system Female gonad, BTI-TN-5B1-4
T2 sequence (Q6P179 whole entry): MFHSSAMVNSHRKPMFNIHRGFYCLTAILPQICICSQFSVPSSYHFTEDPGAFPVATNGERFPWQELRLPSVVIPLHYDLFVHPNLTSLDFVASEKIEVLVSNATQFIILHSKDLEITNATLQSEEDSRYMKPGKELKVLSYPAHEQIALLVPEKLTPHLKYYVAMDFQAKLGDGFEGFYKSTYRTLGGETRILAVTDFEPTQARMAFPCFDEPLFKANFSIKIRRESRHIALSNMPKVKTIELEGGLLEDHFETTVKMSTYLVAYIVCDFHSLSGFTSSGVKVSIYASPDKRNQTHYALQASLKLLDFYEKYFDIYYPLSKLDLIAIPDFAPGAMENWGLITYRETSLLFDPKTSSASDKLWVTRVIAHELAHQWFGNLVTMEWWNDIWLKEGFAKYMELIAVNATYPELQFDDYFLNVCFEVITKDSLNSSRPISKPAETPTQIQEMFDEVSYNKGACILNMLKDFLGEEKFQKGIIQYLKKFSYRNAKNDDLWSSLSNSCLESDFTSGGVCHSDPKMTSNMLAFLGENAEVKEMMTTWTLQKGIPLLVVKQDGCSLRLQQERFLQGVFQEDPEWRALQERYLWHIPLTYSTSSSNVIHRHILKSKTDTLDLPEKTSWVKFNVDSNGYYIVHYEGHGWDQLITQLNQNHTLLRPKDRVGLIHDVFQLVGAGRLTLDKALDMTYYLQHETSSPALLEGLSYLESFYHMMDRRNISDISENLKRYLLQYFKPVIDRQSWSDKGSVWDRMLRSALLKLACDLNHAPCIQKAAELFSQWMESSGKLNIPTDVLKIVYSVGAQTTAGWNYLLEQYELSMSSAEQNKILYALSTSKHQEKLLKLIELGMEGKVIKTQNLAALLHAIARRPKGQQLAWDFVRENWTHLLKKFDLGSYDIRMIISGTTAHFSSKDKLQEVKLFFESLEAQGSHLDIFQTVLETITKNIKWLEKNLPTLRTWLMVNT

[3] = target: T2, Endoplasmic reticulum aminopeptidase 2; assay: Inhibition of human recombinant ERAP2 expressed in baculovirus infected cabbage looper ovary Hi5 cells using L-arginyl-7-amido-4-methyl coumarin as substrate up to 100 uM after 5 to 10 mins by fluorescence assay; conditions: BTI-TN-5B1-4; outline: as §1
[4] = target: T1, Endoplasmic reticulum aminopeptidase 1; assay: Inhibition of human recombinant ERAP1 expressed in baculovirus infected Sf9 cells using L-leucine-7-amido-4-methyl coumarin as substrate after 5 to 10 mins by fluorescence assay
[5] = target: T3, Leucyl-cystinyl aminopeptidase (Homo sapiens, UniProt Q9UIQ6); assay: Inhibition of human recombinant IRAP expressed in baculovirus infected cabbage looper ovary Hi5 cells using L-leucine-7-amido-4-methyl coumarin as substrate after 5 to 10 mins by fluorescence assay; design: species or system Female gonad, BTI-TN-5B1-4
T3 sequence (Q9UIQ6 whole entry): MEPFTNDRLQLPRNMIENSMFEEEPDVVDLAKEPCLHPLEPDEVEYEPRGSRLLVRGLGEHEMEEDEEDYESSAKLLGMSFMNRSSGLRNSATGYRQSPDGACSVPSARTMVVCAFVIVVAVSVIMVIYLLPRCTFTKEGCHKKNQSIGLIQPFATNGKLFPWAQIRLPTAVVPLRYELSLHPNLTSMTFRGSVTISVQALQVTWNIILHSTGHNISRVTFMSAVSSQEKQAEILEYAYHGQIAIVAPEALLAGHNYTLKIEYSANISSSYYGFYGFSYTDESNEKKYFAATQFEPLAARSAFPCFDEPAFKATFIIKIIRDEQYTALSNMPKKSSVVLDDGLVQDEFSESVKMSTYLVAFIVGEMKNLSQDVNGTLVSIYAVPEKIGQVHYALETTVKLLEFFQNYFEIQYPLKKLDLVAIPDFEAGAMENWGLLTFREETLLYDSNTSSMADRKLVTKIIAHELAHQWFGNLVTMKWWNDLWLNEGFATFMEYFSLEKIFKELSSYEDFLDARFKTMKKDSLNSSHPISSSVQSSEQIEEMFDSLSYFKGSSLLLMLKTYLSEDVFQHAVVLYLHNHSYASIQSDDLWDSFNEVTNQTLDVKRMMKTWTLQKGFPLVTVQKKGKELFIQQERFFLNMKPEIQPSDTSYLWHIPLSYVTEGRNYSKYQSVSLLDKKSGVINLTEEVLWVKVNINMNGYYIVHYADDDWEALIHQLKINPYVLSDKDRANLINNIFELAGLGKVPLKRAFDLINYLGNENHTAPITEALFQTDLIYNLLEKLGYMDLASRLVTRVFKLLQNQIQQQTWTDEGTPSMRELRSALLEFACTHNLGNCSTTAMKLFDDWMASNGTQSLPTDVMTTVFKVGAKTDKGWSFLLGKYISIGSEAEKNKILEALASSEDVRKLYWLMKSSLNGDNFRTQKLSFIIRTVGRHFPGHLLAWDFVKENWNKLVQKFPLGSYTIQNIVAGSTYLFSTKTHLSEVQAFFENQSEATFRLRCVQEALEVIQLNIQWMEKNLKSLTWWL

[6] = target: T4, Endoplasmic reticulum aminopeptidase 1 (Mus musculus) (UniProt Q9EQH2); assay: Inhibition of ERAP1 in mouse RAW264.7 cells assessed as reduction in interferon-gamma/LPS-induced phagocytosis after 24 hrs by fluorescent latex beads internalization assay; assay type: cell-based
T4 sequence (whole entry): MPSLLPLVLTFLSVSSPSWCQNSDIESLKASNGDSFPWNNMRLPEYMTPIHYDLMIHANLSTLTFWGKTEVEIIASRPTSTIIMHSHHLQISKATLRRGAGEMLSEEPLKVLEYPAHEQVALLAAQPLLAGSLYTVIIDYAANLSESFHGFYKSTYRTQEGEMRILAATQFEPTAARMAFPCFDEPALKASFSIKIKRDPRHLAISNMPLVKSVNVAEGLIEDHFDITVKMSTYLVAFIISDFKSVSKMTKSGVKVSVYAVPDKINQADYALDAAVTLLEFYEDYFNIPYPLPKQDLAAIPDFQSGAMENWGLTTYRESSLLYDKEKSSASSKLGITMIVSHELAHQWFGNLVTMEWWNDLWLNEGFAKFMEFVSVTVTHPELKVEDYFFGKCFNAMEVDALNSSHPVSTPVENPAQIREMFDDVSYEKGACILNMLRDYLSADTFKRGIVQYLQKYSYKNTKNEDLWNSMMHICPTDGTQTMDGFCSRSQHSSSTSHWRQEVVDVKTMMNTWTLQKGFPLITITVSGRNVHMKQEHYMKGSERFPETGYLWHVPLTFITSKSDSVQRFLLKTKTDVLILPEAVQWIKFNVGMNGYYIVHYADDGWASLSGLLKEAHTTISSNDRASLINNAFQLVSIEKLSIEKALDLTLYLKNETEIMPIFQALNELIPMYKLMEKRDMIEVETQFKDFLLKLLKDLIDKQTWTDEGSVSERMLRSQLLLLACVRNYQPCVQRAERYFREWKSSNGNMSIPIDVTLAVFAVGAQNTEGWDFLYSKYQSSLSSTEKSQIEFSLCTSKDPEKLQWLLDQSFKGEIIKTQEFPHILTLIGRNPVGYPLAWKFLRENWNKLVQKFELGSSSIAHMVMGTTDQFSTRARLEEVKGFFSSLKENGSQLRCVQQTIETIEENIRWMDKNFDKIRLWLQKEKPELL
Outline: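 RAW264.7 cells in RPMI 1640/10% FBS, seeded 2×10^4/well for 24 h. Activated with IFN-γ (100 IU/mL) plus LPS (1 μg/mL) with or without inhibitor at various concentrations. FITC-IgG latex beads given in 1% FBS medium for 24 h at 37 °C. Uptake read as fluorescence (ex 485/em 535) after PBS washes; ED50 from curve fit.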

[7] = target: T3, Leucyl-cystinyl aminopeptidase; assay: Inhibition of human recombinant IRAP expressed in baculovirus infected cabbage looper ovary Hi5 cells using L-leucine-7-amido-4-methyl coumarin as substrate up to 100 uM after 5 to 10 mins by fluorescence assay; conditions: BTI-TN-5B1-4; outline: as §1

Nc1ccc(C(=O)N[C@@H](Cc2c[nH]c3ccccc23)C(=O)OCc2ccccc2)cc1N
inhibition [1]: inactive | IC50 [2]: > 100 µM

COC(=O)[C@H](CCCNC(=N)N)NC(=O)c1ccc(N)c(N)c1
inhibition [3]: inactive

Nc1ccc(C(=O)O)cc1NC(=O)[C@@H](N)Cc1ccc(O)cc1
IC50 [4]: > 100 µM

COC(=O)[C@@H](NC(=O)c1ccc(N)c(NC(=O)[C@@H](N)Cc2ccc(O)cc2)c1)[C@@H](C)O
IC50 [4]: > 100 µM

COC(=O)c1ccc(NC(=O)[C@@H](N)CCCNC(=N)N)c(N)c1
inhibition [1]: inactive

NCCCC[C@H](NC(=O)c1ccc(N)c(NC(=O)[C@@H](N)Cc2ccc(O)cc2)c1)C(=O)O
inhibition [1]: inactive

CCCC[C@H](N)C(=O)Nc1ccc(C(=O)N[C@H](C(=O)OCc2ccccc2)C(C)C)cc1N
IC50 [4]: > 100 µM

CCCC[C@H](N)C(=O)Nc1ccc(C(=O)N[C@H](C(=O)O)C(C)C)cc1N
inhibition [1]: inactive | IC50 [5]: 3.9 µM

Nc1ccc(C(=O)N[C@@H](Cc2c[nH]c3ccccc23)C(=O)O)cc1NC(=O)[C@@H](N)CCc1ccc(O)cc1
IC50 [2]: > 100 µM

COC(=O)[C@H](CCCCN)NC(=O)c1ccc(N)c(NC(=O)[C@@H](N)CCc2ccccc2)c1
ED50 [6]: 0.97 µM | inhibition [6]: Dose-dependent effect

CCCC[C@H](N)C(=O)Nc1cc(C(=O)N[C@H](C(=O)OCc2ccccc2)C(C)C)ccc1N
IC50 [4]: > 100 µM | IC50 [2]: > 100 µM | ED50 [6]: inactive

CC(C)[C@H](NC(=O)c1ccc(NC(=O)[C@@H](N)CCc2ccccc2)c(N)c1)C(=O)O
inhibition [1]: inactive | IC50 [2]: > 100 µM

COC(=O)[C@H](CCCCN)NC(=O)c1ccc(N)c(NC(=O)[C@@H](N)CCc2ccc(OCc3ccccc3)cc2)c1
IC50 [4]: > 100 µM

CCCC[C@H](N)C(=O)Nc1cc(C(=O)N[C@@H](Cc2ccc(O)cc2)C(=O)OC)ccc1N
IC50 [4]: > 100 µM

CC(C)C[C@H](N)C(=O)Nc1cc(C(=O)O)ccc1N
inhibition [1]: inactive | inhibition [3]: inactive | inhibition [7]: inactive

COC(=O)[C@H](CCCCN)NC(=O)c1ccc(NC(=O)[C@@H](N)CCc2ccccc2)c(N)c1
inhibition [1]: inactive | inhibition [3]: inactive

COC(=O)c1ccc(NC(=O)[C@@H](N)Cc2ccc(O)cc2)c(N)c1
inhibition [1]: inactive

CCCC[C@H](N)C(=O)Nc1ccc(C(=O)OC)cc1N
inhibition [1]: inactive

CCCC[C@H](N)C(=O)Nc1ccc(C(=O)N[C@@H](CCCCN)C(=O)OC)cc1N
inhibition [1]: inactive

COC(=O)[C@H](CCCCN)NC(=O)c1ccc(N)c(NC(=O)[C@@H](N)CCc2ccc(O)cc2)c1
IC50 [4]: > 100 µM

COC(=O)c1ccc(NC(=O)[C@@H](N)CC(C)C)c(N)c1
inhibition [1]: inactive | IC50 [2]: > 100 µM | inhibition [7]: inactive

CCCC[C@H](N)C(=O)Nc1cc(C(=O)OC)ccc1N
IC50 [4]: > 100 µM

COC(=O)c1ccc(N)c(NC(=O)[C@@H](N)CCc2ccc(O)cc2)c1
IC50 [4]: > 100 µM | inhibition [3]: inactive

COC(=O)c1ccc(N)c(NC(=O)[C@@H](N)Cc2ccc(OCc3ccccc3)cc2)c1
inhibition [1]: inactive | inhibition [3]: inactive

COC(=O)[C@H](CCCN)NC(=O)c1ccc(N)c(NC(=O)[C@@H](N)CCc2ccccc2)c1
inhibition [1]: inactive | inhibition [3]: inactive | inhibition [7]: inactive

COC(=O)[C@H](Cc1ccc(O)cc1)NC(=O)c1ccc(N)c(NC(=O)[C@@H](N)CCCNC(=N)N)c1
ED50 [6]: 3 µM | inhibition [6]: Dose-dependent effect

COC(=O)c1ccc(NC(=O)[C@@H](N)CCc2ccccc2)c(N)c1
IC50 [4]: > 100 µM

COC(=O)[C@H](CCCCN)NC(=O)c1ccc(NC(=O)[C@@H](N)CCCNC(=N)N)c(N)c1
inhibition [1]: inactive

COC(=O)c1ccc(N)c(NC(=O)[C@@H](N)CCCNC(=N)N)c1
inhibition [1]: inactive

COC(=O)[C@H](CCCCN)NC(=O)c1ccc(N)c(NC(=O)[C@@H](N)CC(C)C)c1
inhibition [1]: inactive | inhibition [7]: inactive

COC(=O)[C@H](Cc1ccc(O)cc1)NC(=O)c1ccc(N)c(N)c1
inhibition [1]: inactive | inhibition [3]: inactive

Nc1ccc(C(=O)N[C@@H](Cc2c[nH]c3ccccc23)C(=O)OCc2ccccc2)cc1NC(=O)[C@@H](N)CCc1ccc(OCc2ccccc2)cc1
IC50 [4]: > 100 µM | IC50 [2]: > 100 µM

Nc1ccc(C(=O)O)cc1NC(=O)[C@@H](N)Cc1ccc(OCc2ccccc2)cc1
inhibition [1]: inactive | inhibition [3]: inactive

Nc1cc(C(=O)N[C@@H](Cc2c[nH]c3ccccc23)C(=O)OCc2ccccc2)ccc1NC(=O)[C@@H](N)CCc1ccc(OCc2ccccc2)cc1
inhibition [1]: inactive

COC(=O)[C@H](CCCCN)NC(=O)c1ccc(NC(=O)[C@@H](N)Cc2ccc(O)cc2)c(N)c1
IC50 [4]: > 100 µM | IC50 [2]: > 100 µM

COC(=O)c1ccc(N)c(NC(=O)[C@@H](N)Cc2ccc(O)cc2)c1
inhibition [1]: inactive | IC50 [2]: > 100 µM

COC(=O)[C@H](Cc1ccc(O)cc1)NC(=O)c1ccc(NC(=O)[C@@H](N)Cc2ccc(OCc3ccccc3)cc2)c(N)c1
inhibition [1]: inactive

COC(=O)[C@H](CCCCN)NC(=O)c1ccc(N)c(NC(=O)[C@@H](N)CCCNC(=N)N)c1
inhibition [7]: inactive

CC(C)[C@H](NC(=O)c1ccc(N)c(NC(=O)[C@@H](N)Cc2ccc(O)cc2)c1)C(=O)OCc1ccccc1
inhibition [1]: inactive

CC(C)[C@H](NC(=O)c1ccc(N)c(NC(=O)[C@@H](N)Cc2ccc(O)cc2)c1)C(=O)O
inhibition [1]: inactive | IC50 [2]: > 100 µM

Nc1ccc(C(=O)N[C@@H](Cc2c[nH]c3ccccc23)C(=O)O)cc1NC(=O)[C@@H](N)Cc1ccc(O)cc1
IC50 [2]: 40 µM

Nc1ccc(C(=O)N[C@@H](Cc2c[nH]c3ccccc23)C(=O)O)cc1N
IC50 [4]: > 100 µM

COC(=O)c1ccc(N)c(NC(=O)[C@@H](N)CC(C)C)c1
inhibition [1]: inactive | inhibition [3]: inactive | inhibition [7]: inactive

N=C(N)NCCC[C@H](N)C(=O)Nc1cc(C(=O)O)ccc1N
inhibition [1]: inactive | IC50 [2]: > 100 µM

CCCC[C@H](N)C(=O)Nc1cc(C(=O)N[C@@H](CCCCN)C(=O)OC)ccc1N
IC50 [5]: > 100 µM

COC(=O)[C@H](CCCCN)NC(=O)c1ccc(N)c(NC(=O)[C@@H](N)COCc2ccccc2)c1
inhibition [1]: inactive | inhibition [3]: inactive | inhibition [7]: inactive

COC(=O)[C@H](Cc1ccc(O)cc1)NC(=O)c1ccc(N)c(NC(=O)[C@@H](N)Cc2ccc(O)cc2)c1
IC50 [4]: 110 µM

CC(C)[C@H](NC(=O)c1ccc(N)c(NC(=O)[C@@H](N)CCCNC(=N)N)c1)C(=O)O
inhibition [1]: inactive

COC(=O)c1ccc(NC(=O)[C@@H](N)Cc2ccc(OCc3ccccc3)cc2)c(N)c1
inhibition [1]: inactive | inhibition [3]: inactive

COC(=O)c1ccc(N)c(NC(=O)[C@@H](N)CCc2ccc(OCc3ccccc3)cc2)c1
inhibition [1]: inactive | inhibition [3]: inactive

CC(C)[C@H](NC(=O)c1ccc(NC(=O)[C@@H](N)CCc2ccccc2)c(N)c1)C(=O)OCc1ccccc1
inhibition [1]: inactive | IC50 [2]: > 100 µM

COC(=O)[C@H](CCCCN)NC(=O)c1ccc(N)c(N)c1
IC50 [4]: > 100 µM | inhibition [3]: inactive

NCCCC[C@H](NC(=O)c1ccc(N)c(NC(=O)[C@@H](N)Cc2ccccc2)c1)C(=O)O
inhibition [1]: inactive
